Measured values: publication PMC11682233 (Scientific Reports, 2024)

Assays:
[1] = tested on: NPC cells; test: Preliminary NPC cytotoxicity screening; type: cell-based; conditions: MTT, 48 h
Method in brief: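 3,000 NPC cells per well, plated 24 h, then given fresh medium with test compound at 0.1, 1, 10 or 100 µM for 48 h; cisplatin served as positive control. MTT at 0.5 mg/mL final in RPMI for 3 h at 37 °C. Formazan dissolved in DMSO, absorbance read at 540 nm. Run in triplicate; t-test, p < 0.05 significant.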

[2] = target: T1, FZD10 recombinant proteoliposome (Homo sapiens, UniProt Q9ULW2); test: STD-NMR; type: binding; conditions: 230 nM protein, 0.3–1.5 µM ligand, D2O, 298 K
T1 sequence (Q9ULW2 21-581): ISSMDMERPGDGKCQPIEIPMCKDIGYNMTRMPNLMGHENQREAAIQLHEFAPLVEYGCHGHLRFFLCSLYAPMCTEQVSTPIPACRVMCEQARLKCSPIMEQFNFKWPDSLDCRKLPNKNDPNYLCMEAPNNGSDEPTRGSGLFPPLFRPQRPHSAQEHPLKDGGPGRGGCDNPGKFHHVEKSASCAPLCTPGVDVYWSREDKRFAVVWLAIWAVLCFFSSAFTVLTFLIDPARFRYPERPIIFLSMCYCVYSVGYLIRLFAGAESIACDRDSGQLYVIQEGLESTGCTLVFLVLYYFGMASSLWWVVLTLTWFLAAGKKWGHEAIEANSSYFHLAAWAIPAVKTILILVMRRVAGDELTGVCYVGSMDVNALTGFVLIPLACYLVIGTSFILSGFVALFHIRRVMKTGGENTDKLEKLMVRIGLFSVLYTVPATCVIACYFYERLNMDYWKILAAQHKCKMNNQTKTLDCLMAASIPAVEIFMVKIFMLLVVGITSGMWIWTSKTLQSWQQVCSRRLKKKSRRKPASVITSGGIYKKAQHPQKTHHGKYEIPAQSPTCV
Method in brief: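 STD-NMR at 600 MHz on a cryoprobe-equipped spectrometer, with the residual D2O peak (δH 4.70) as chemical shift reference. 1H spectral width 9600 Hz, 30° pulse angle, 2.5 s recycle delay, 8 scans.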

[3] = tested on: phosphorylated LRP6; test: Western immunoblotting of Wnt signaling proteins in SUNE5-8F cells; type: cell-based; conditions: IC25 and IC50 doses, 48 h
Method in brief: (§1)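 Lysates spun at 12,000 × g, 10 min, 4 °C; Bradford assay. 10% SDS-PAGE, nitrocellulose transfer, 5% BSA block 1 h, primary antibody overnight at 4 °C, HRP secondary 1 h at room temperature, ECL detection. Band densities normalised to β-actin, expressed relative to untreated control.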

[4] = tested on: non-phosphorylated β-catenin; test: as above; type: cell-based; conditions: IC25 and IC50 doses, 48 h
Method in brief: as §1

[5] = tested on: SUNE5-8F; test: Clonogenic; type: cell-based
[6] = tested on: SUNE6-10B; test: Clonogenic; type: cell-based
[7] = tested on: non-phosphorylated β-catenin; test: Western immunoblotting of Wnt signaling proteins in SUNE6-10B cells; type: cell-based; conditions: IC50 dose, 48 h
Method in brief: as §1

[8] = tested on: phosphorylated LRP6; test: as above; type: cell-based; conditions: IC50 dose, 48 h
Method in brief: as §1

[9] = IC25 dose (rilpivirine 2 µM, doxazosin 7 µM, nicergoline 20 µM)
[10] = IC50 dose (rilpivirine 4 µM, doxazosin 14 µM, nicergoline 40 µM)
[11] = IC25 dose (doxazosin 7 µM, nicergoline 20 µM)

Compound | 50% inhibition cutoff at 100 µM [1] | STD signals (binding to FZD10) [2] | expression of phosphorylated LRP6 [3] | expression of active β-catenin (non-phosphorylated β-catenin) [4] | colony formation [5, 9] | colony formation [5, 10] | colony formation [6, 11] | colony formation [6, 10] | expression level of active β-catenin [7] | expression of phosphorylated LRP6 [8] | colony formation ([5]; 8 µM)
CO[C@]12C[C@@H](COC(=O)c3cncc(Br)c3)CN(C)[C@@H]1Cc1cn(C)c3cccc2c13 [Nicergoline] | met the 50% inhibition cutoff at 100 µM | STD signals corresponding to H2 and H3 | decreased | decreased | suppressed the colony formation | suppressed the colony formation | suppressed the colony formation | suppressed the colony formation | decreased |  | 
COc1cc2nc(N3CCN(C(=O)C4COc5ccccc5O4)CC3)nc(N)c2cc1OC (centres unmarked) [Doxazosin] | met the 50% inhibition cutoff at 100 µM | STD signals for H5 and H6 | decreased | decreased | suppressed the colony formation | suppressed the colony formation | suppressed the colony formation | suppressed the colony formation |  |  | 
Cc1cc(/C=C/C#N)cc(C)c1Nc1ccnc(Nc2ccc(C#N)cc2)n1 [Rilpivirine] | met the 50% inhibition cutoff at 100 µM | STD signals from H2 | decreased | decreased | no impact | reduced the colony formation ability |  | reduced the colony formation ability | decreased | reduced | 
COc1cc2nc(N3CCN(C(=O)c4ccco4)CC3)nc(N)c2cc1OC [Prazosin] | met the 50% inhibition cutoff at 100 µM | STD signals from H2, H3,4, and H5,6 | decreased | decreased |  |  |  |  | decreased |  | inhibited colony formation
